# FLuc inhib CS – inhibits firefly luciferase, flagging false hits in luciferase inhibition screens; hit rate 1.5% among 200,000; inhibition, % at 10 µM; ATPLite firefly luciferase biochemical luminescence, 10 min; P08659;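 active = inhibition above about 50% when tested at 10 µM, limit read from the data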
# Target sequence (P08659 whole entry, looked up): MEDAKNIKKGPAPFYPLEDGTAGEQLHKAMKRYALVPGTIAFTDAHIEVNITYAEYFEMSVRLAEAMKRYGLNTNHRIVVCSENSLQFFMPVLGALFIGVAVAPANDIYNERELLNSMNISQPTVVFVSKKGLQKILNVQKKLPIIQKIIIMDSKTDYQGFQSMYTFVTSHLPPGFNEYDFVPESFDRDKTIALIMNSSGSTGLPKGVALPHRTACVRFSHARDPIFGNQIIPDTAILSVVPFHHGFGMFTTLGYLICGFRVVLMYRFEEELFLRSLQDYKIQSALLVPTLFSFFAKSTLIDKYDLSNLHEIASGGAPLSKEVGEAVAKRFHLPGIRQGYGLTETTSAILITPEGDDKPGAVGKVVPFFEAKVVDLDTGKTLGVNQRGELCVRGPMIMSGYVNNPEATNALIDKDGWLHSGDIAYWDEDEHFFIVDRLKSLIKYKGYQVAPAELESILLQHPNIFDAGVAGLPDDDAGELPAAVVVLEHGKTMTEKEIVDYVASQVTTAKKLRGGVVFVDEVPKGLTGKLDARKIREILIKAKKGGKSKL
# TRAIL sens C8 – sensitizes caspase-8 expressing cells to TRAIL; NB7+C8 cells + TRAIL, ATPlite viability luminescence; inhibition (viability loss, TRAIL sensitization), % at 10 µM; hit rate 1% among 360,000; AID 624354;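 active = compounds causing at least 50% loss of cell viability in the single-dose screen, relative to plate controls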
# FLuc stim CS – firefly luciferase counter-screen for stimulation assays. P08659. ATPlite luciferase biochemical, luminescence, 10 min; 0 = ATP-free wells, 1 = DMSO control. activation factor at 10 µM. 200,000 tested, under 10 active. AID 1027;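 active = luciferase activation factor, scaled between plate controls, of at least 2 with compound at 10 µM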
#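 Material: luciferase plus luciferin reagent, cell-free. Medium: PBS buffer for ATP. Also added: ATP substrate, dispensed from a 10.24 µM working solution in PBS. Doses: test compounds dosed from 2 mM stocks in 100% DMSO. Incubation: 10 min post-reagent at room temperature. Technique: light output (luminescence). Read-out basis: luminescence gain marking luciferase activators.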
# Platelet DG rel – platelet dense granule release activity; human platelet-rich plasma, SFLLRN dense granule ATP release, luminescence; inhibition, %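 (compounds screened at 7.5 µM in platelet-rich plasma)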; hit rate 0.22% among 300,000;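 active = mean replicate score, as percent of positive control, at or above 50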
# PPC-1+TRAIL kill – kills PPC-1 cancer cells in the presence of TRAIL | hit rate 0.41% among 220,000 | cell killing (% activity), % at 4 µM or 5 µM | PPC-1 cells + TRAIL, ATPLite viability luminescence | AID 1443;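 active = cell killing above 50% in the first pass at 4 µM, then a duplicate retest at 5 µM averaging 50% or more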;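 note: plate controls were cells with TRAIL plus DMSO for no effect and medium-only wells lacking cells for full effect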
# An asterisk follows results filed as active; . = not tested or not shown; ! = not active in a repeat. Shown are actives, neighbours in structure and some others; about 1.6% of the full set was active somewhere.
SMILES,FLuc inhib CS,TRAIL sens C8,FLuc stim CS,Platelet DG rel,PPC-1+TRAIL kill
CC1(C)N=C(N)N=C(N)N1c1ccccc1,-6,85*,1.1,-5,14
COc1ccc(CN(CCN(C)C)c2ccccn2)cc1,-8,1,1.1,-5,-8
COc1ccc2nc(NC(=O)c3ccc([N+](=O)[O-])o3)sc2c1,.,54*,.,4,.
COc1cccc(-c2cc(C(=O)Nc3cccnc3)no2)c1,64*,33,0.4,7,28
Nc1ccc2nc(-c3ccc(N)c(Cl)c3)[nH]c2c1,52*,31,0.5,20,40
Cc1ccc(-c2ccnc3c(Cl)c(C)nn23)cc1,.,-18,.,-2,.
Cc1cc(Br)c(OCc2ccc(C(=O)N/N=C/c3ccc[nH]3)cc2)c(Br)c1,.,68*,.,.,.
Cn1c(=O)[nH]c(=O)c2c1nc(N1CCCCCC1)n2CC(N)=O,-6,-12,1.1,70*,15
COc1cccc(/C=N/NC(=O)c2ccc([N+](=O)[O-])cc2Cl)c1O,6,55*,0.9,-5,12
CCN(CC)c1ccc(/C=N/N2CCOCC2)cc1,52*,5,0.5,3,33
COc1ccc(C(=O)Nc2ccccc2C(=O)Nc2ccccc2C(=O)O)cc1,.,59*,.,16,.
CN(c1ccc(C(=O)Nc2ccc3c(c2)OCO3)cc1)S(C)(=O)=O,.,9,.,83*,30
O=C(N/N=C/c1ccc[nH]1)c1ccccc1O,62*,26,0.4,-2,13
O=C(Nc1ccccc1)c1cccc(C(=O)Nc2ccccc2)n1,.,-26,.,-6,.
COCCSc1nnc(NC(=O)c2ccc([N+](=O)[O-])cc2)s1,6,-2,0.9,-4,8
Cc1ccc(S(=O)(=O)N2[C@@H](CO)CO[C@H]2CC(=O)c2cccc3ccccc23)cc1,.,-9,.,.,.
Cc1ccccc1S(=O)(=O)NC(=O)C1(C)CCN1C(=O)C1CCCCC1 (stereo not drawn),.,9,.,.,.
COc1cccc(/C=C2\SC(=S)N(c3cccnc3)C2=O)c1OC,67*,-1,0.3,11,5
O=C(NCc1cc2ccccc2[nH]1)C1CCC(=O)N(CC2CCCCC2)C1 (stereo not drawn),.,1,.,.,.
O=C(NCc1ccccc1Cl)c1cccc2c1C(=O)c1ccc(-c3ccc(OC(F)(F)F)cc3)cc1S2(=O)=O,.,54*,.,.,.
C=CCn1c(C)cc(C(=O)CN2NS(=O)(=O)c3ccccc3C2=O)c1C,55*,18,0.4,-2,10
CCCS(=O)(=O)NC(=O)C1(C)CCCN(C(=O)c2ccc3c(c2)OCO3)C1 (stereo not drawn),.,-6,.,.,.
Cc1ccc2c(=O)n3c(nc2c1)C(Cc1ccccc1)NC(=O)c1cc2ccccc2cc1-3 (stereo not drawn),.,24,.,.,.
Nc1cccc(C(=O)Nc2ccc3nc(-c4cccnc4)[nH]c3c2)c1,11,2,0.9,9,4
Cc1ccc(C)c(NC(=O)c2ccc3ccccc3n2)c1,56*,48,0.4,20,37
SMILES,FLuc inhib CS,TRAIL sens C8,FLuc stim CS,Platelet DG rel,PPC-1+TRAIL kill
O=C(NC1=NCCS1)c1cccs1,-4,45*,1,7,0
COc1ccc(-c2noc(C3CCCN(C(=O)c4ccccc4OC)C3)n2)cc1OC (stereo not drawn),-2,7,1,0,-6
Cc1ccccc1S(=O)(=O)N1C[C@@H]2C(C(=O)C[C@@H]3C(=O)N(C)C(=O)[C@@H]32)[C@@H]1c1ccc(Cl)cc1 (stereo partly drawn),.,-6,.,.,.
C/C(=N\Nc1cccc2cccnc12)c1ccc(C)cc1,62*,30,0.4,-12,4
COC(=O)c1ccc(COc2cccn3c(N(C)C(=O)CCC4CCCC4)c(C)nc23)cc1,.,12,.,.,.
O=C(NCc1cccc(F)c1)c1[nH]c(C(F)(F)F)nc1-c1ccccc1,.,1,.,.,.
CN(C)CCNC(=O)c1ccccc1-c1cc2ccccc2c(=O)o1,.,11,.,6,.
O=C1C(=Cc2ccc(F)cc2)CCc2ccccc21,.,80*,.,.,.
Cc1ccc(F)cc1C(=O)N1CCOCC1c1cc(C(=O)NCc2ccccc2)no1 (stereo not drawn),.,-8,.,.,.
N/C(=N\OC(=O)c1cccc(Br)c1)c1ccccn1,.,77*,.,-8,.
CC(C)c1nnc(NC(=O)c2nc(S(=O)(=O)Cc3ccccc3)ncc2Cl)s1,.,94*,.,-17,.
O=C(NC(=S)Nc1ccccn1)c1ccccc1,.,69*,.,0,42
CCCCCN(C(=O)CSc1n[nH]c(-c2ccc(C)cc2)n1)c1c(N)n(CCCC)c(=O)[nH]c1=O,.,55*,.,-2,.
CC(=O)Oc1ccc2c(=O)c(-c3nc4ccccc4s3)coc2c1,80*,69*,0.2,61*,37
N#C/C(=C(/O)c1ccc(Br)s1)c1nc2ccccc2[nH]1,.,24,.,-11,.
O=C(Cn1ncc(N2CCOCC2)c(Cl)c1=O)c1ccc(Cl)cc1,-3,6,1,-2,-12
CNC(=S)Nc1ccc(C(N)=O)cc1,-6,-7,1.1,58*,11
CCCCCCCCCCCC1N=C(N)NC(CCCO)=C1C(=O)OC (stereo not drawn),.,63*,.,.,.
CC(=O)NCCNc1nc2cc(-c3ccccc3C)sc2c(=O)n1C,.,1,.,.,.
CCOC(=O)Nc1ccc2c(c1)N(C(=O)N1CCN(C)CC1)c1ccccc1CC2,33,9,0.7,-1,6
COc1ccc(CCNC(=O)CSc2nc3ccsc3c(=O)n2Cc2ccccn2)cc1OC,.,-14,.,.,.
Cc1ccc(NC(=S)N2CCC(c3ccccc3)C2)c(Cl)c1 (stereo not drawn),74*,43,0.3,-27,35
Cc1ccc(Nc2nnc(SCC(=O)Nc3cccnc3Cl)s2)cc1C,63*,42,0.4,8,29
COc1ccc(NC(=O)c2ccc3c(c2)OCO3)cc1,.,41,.,0,.
CC(C)CNC(=O)C1(C)CCCN1C(=O)Cc1cccc2ccccc12 (stereo not drawn),.,16,.,.,.
SMILES,FLuc inhib CS,TRAIL sens C8,FLuc stim CS,Platelet DG rel,PPC-1+TRAIL kill
COC(=O)c1c(NC(=O)c2ccc(OC(C)C)cc2)sc2c1CC(C)(C)NC2(C)C,-4,72*,1,1,23
CCc1nc2ccc(C(=O)N(C)CCN(C)C)cn2c1N(CC)C(=O)NCCc1ccccc1,.,-11,.,.,.
Cc1ccc(S(=O)(=O)N2CCN(C(=O)CSc3ccc(F)cc3)CC2)cc1,.,0,.,1,.
CCN(CC)S(=O)(=O)c1ccc(N2C(=O)CC2(/C=C/c2ccccc2)C(=O)NC2CCCC2)cc1 (stereo not drawn),-4,-3,1,12,-11
CC(=O)n1c2ccccc2c2nc(NC(C)C)sc21,-1,0,1,-4,19
COc1ccc2nc(-c3ccccn3)[nH]c2c1,.,40,.,24,.
CCCCn1nc(C(=O)NC2CCCCC2)c2ccccc2c1=O,.,-12,.,.,.
O=C(Nc1ccc(Cl)cn1)c1cc2ccccc2o1,64*,42,0.4,-13,22
CN1OC[C@@H]2CN[C@H](c3ccc(-c4ccc(C#N)cc4)cc3)C[C@@H]21,.,18,.,.,.
CCN1CCN(Cc2ccc(NC(=O)c3cc(NC(=O)c4cnnc5ccccc45)cc(OC)c3)cc2C(F)(F)F)CC1,.,56*!,.,10,26

# Screens: PubChem, several laboratories
